STAT1 inh: inhibitors of IFN-gamma induced STAT1 signaling; inhibition, % at 5.5 µM; hit rate 0.35% among 200,000; NIH 3T3 STAT1-luciferase reporter, luminescence;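 active means inhibition above a set limit, the mean inhibition across all tested compounds plus 3 SD, cut at about 34% in these data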;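 further: 0% = IFN-gamma with DMSO and 100% = IFN-gamma with 300 µM nifuroxazide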
APP 5'UTR act: activates APP 5'UTR luciferase reporter. SH-SY5Y APP 5'UTR luciferase reporter, luminescence; zero percent = DMSO vehicle wells. activation, % at 2 µM. hit rate 1% among 190,000. AID 1276;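 active means activation above a set limit, based on mean plus 3 SD of controls, cut at about 140% in these data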
STAT1 act: increases IFN-gamma driven STAT1 reporter signal; NIH 3T3 STAT1-luciferase reporter, luminescence; 100% = IFN-gamma alone, no compound; hit rate 2.6% among 200,000; AID 932; activation (% of control), % at 5.5 µM;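 active means activation above the screen-wide mean activation plus 3 SD, cut at about 130% in these data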;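 further: raw ratio to IFN-gamma control signal so 100% means no change and 0% no light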
NF-kB expr up: compounds increasing NF-kB expression in human neuronal cells. fold change at 12.5 µM. NF-kB reporter expression; active compounds read high. hit rate 1.6% among 190,000; in the data active means fold change above about 3.3
STAT3 blocker: inhibitors of IL-6 induced STAT3 signaling; U3A cells, IL-6 STAT3-luciferase reporter, luminescence; host cell line lacks STAT1; inhibition, % at 5.5 µM; hit rate 0.89% among 190,000; AID 862;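 active means inhibition above the mean inhibition across all screened compounds plus 3 SD, cut at about 44% in these data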;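 further: 0% = DMSO only wells and 100% = 100 µM nifuroxazide control wells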
STAT3 activator: increases IL-6 driven STAT3 reporter signal; hit rate 0.91% among 190,000; activation (% of control), % at 5.6 µM; AID 871; U3A cells, IL-6 STAT3-luciferase reporter, luminescence; 100% = signal with IL-6 EC80 alone;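 active means activation above the screen-wide mean of compound activation plus 3 SD, cut at about 130% in these data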;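 further: 0% = background luminescence of wells with medium and substrate only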
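Assay system – human STAT1-deficient U3A cells with stable STAT3-luciferase reporter · Also added – IL-6 (33 ng/mL) · Schedule – compound 1 h, then IL-6 6 h at 37 °C · Technique – reporter luminescence signal · Evaluation – % activation versus median of IL-6-stimulated wells · Benchmarks – IL-6-only wells as 100% reference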
Active calls of the source: *. The list is not random: actives were taken first. Their share in the collection is about 4.9%.

Screening CC(OC(=O)CCc1nc2ccccc2c(=O)[nH]1)C(=O)NC1CCCC1 (stereo not drawn) returned STAT1 inh 15.4, APP 5'UTR act 5.0, STAT1 act 86.0, NF-kB expr up 1.23, STAT3 blocker -1.5 and STAT3 activator 97.7.
CN(C)S(=O)(=O)N1CCc2ccccc2C1 was read as STAT1 inh -6.9, APP 5'UTR act 6.0, STAT1 act 106.3, NF-kB expr up 0.86, STAT3 blocker 5.8 and STAT3 activator 97.3.
`CC1=CC(C)(C)N2C(=O)C3(NCCc4c3[nH]c3ccccc43)c3cccc1c32` (stereo not drawn) gave STAT1 inh -7.4, APP 5'UTR act -4.1, STAT1 act 105.1, NF-kB expr up 1.01, STAT3 blocker -2.6 and STAT3 activator 104.2.
Cc1ccc(C(=O)NCC(=O)OCc2csc(-c3ccccc3)n2)cc1 was read as STAT1 inh -3.5, APP 5'UTR act 4.1, STAT1 act 103.2, NF-kB expr up 1.2, STAT3 blocker 4.6 and STAT3 activator 92.8.
`CC(CCc1ccccc1)NC(=O)Cc1cccs1` (stereo not drawn) gave STAT1 inh 10.0, APP 5'UTR act -2.9, STAT1 act 89.1, NF-kB expr up 0.97, STAT3 blocker -0.4 and STAT3 activator 102.3.
Screening O=C(NCCc1ccc(F)cc1)c1ccc([N+](=O)[O-])cc1 returned STAT1 inh -40.1, APP 5'UTR act 96.4, STAT1 act 137.2*, NF-kB expr up 2.19, STAT3 blocker 17.2 and STAT3 activator 92.4.
Screening COc1cc(NC(=O)c2cc3ccccc3o2)c(OC)cc1Cl returned STAT1 inh 0.9, APP 5'UTR act -15.4, STAT1 act 99.2, NF-kB expr up 1.13, STAT3 blocker -57.4 and STAT3 activator 153.8*.
For O=C(Cc1ccccc1)Nc1nc(-c2cccs2)cs1 the results were STAT1 inh -3.0, APP 5'UTR act 14.3, STAT1 act 102.7, NF-kB expr up 1.25, STAT3 blocker 10.4 and STAT3 activator 93.9.
For c1csc(-c2cn3ccc4ccccc4c3n2)c1 the results were STAT1 inh -49.3, APP 5'UTR act 106.5, STAT1 act 143.7*, NF-kB expr up 4.68*, STAT3 blocker -80.7 and STAT3 activator 171.2*.
`Cc1cc(=O)oc2cc(OS(C)(=O)=O)ccc12` gave STAT1 inh -0.3, APP 5'UTR act -7.4, STAT1 act 100.3, NF-kB expr up 0.98, STAT3 blocker 4.2 and STAT3 activator 98.7.
`Cc1cc(NC(=O)c2ccccc2)sc1C` gave STAT1 inh -34.3, APP 5'UTR act 154.5*, STAT1 act 131.2*, NF-kB expr up 5.31*, STAT3 blocker 16.6 and STAT3 activator 92.2.
`Cn1c(=O)c(/C=C/c2ccccc2)nc2ccccc21` gave STAT1 inh -37.6, APP 5'UTR act 138.4*, STAT1 act 133.6*, NF-kB expr up 4.2*, STAT3 blocker -52.2 and STAT3 activator 145.8*.
For O=C(Cc1ccccc1)Nc1cccc(C(=O)O)c1O the results were STAT1 inh -3.8, APP 5'UTR act 5.5, STAT1 act 103.9, NF-kB expr up 1.03, STAT3 blocker 2.0 and STAT3 activator 103.7.
Cc1ccc(-n2c(C)csc2=N)cc1 was read as STAT1 inh -26.9, APP 5'UTR act 113.2, STAT1 act 124.7, NF-kB expr up 3.51*, STAT3 blocker 14.8 and STAT3 activator 92.1.
`O=C1OC(c2ccc(Br)cc2)=N/C1=C\N1CCCCC1` gave STAT1 inh -41.1, APP 5'UTR act 6.3, STAT1 act 137.6*, NF-kB expr up 1.98, STAT3 blocker 7.2 and STAT3 activator 98.8.
`Cc1ccc2nc(-c3ccc(SCC(=O)N4CCc5ccccc54)nc3)[nH]c2c1` gave STAT1 inh -34.9, APP 5'UTR act 133.5, STAT1 act 130.9*, NF-kB expr up 1.34, STAT3 blocker -43.0 and STAT3 activator 143.0*.
`O=P(COc1ccccc1)(c1ccccc1)c1ccccc1` gave STAT1 inh 5.2, APP 5'UTR act 4.6, STAT1 act 95.3, NF-kB expr up 1.1, STAT3 blocker -3.9 and STAT3 activator 113.4.

Screens (PubChem BioAssay)
